Values after ≈ are worked out from the molar mass of the structure shown.
Key:
Format in all cases: functional
[1] = tested on: Salmonella enterica subsp. enterica serovar Typhi str. CT18; test: Antimicrobial activity against Salmonella typhi after 24 hrs by twofold serial dilution method
How it was run: (§1)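 Twofold serial broth dilution in nutrient broth at pH 7.4 ± 0.2. Compound stocks were 1 mg/mL in DMSO, diluted 1:5 into seeded broth, then six serial dilutions. Inocula came from 24 h nutrient-agar cultures, final 10⁵ cfu/mL. Incubation was 37 ± 1 °C for 24 h, with growth and solvent controls. MIC was read visually; ciprofloxacin was the standard.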

[2] = tested on: Rattus norvegicus; test: Antipyretic activity against brewer's yeast-induced hyperthermia in Wistar rat assessed as change in rectal temperature at 60 mg/kg, po after 90 mins
How it was run: (§2)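 Wistar rats of both sexes, 200–250 g, received brewer's yeast in normal saline sc. Rectal temperature was taken with a digital thermometer (precision 0.1 °C). At 18 h, rats whose temperature had risen 0.3–0.5 °C were selected. Test compounds (30 or 60 mg/kg) or indomethacin (5 mg/kg) were given orally in 1% CMC; controls received vehicle only. Temperature was measured at 30, 60, 90, 120 and 150 min, mean ± SEM.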

[3] = tested on: Mus musculus; test: Analgesic activity in albino mouse assessed as inhibition of acetic acid-induced writhing response at 90 mg/kg, po administered 1 hr prior to acetic acid challenge relative to control
How it was run: (§3)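 Albino mice of both sexes, 20–25 g, n = 6 per group. Doses of 30, 60 or 90 mg/kg were given orally as suspensions in 1% sodium CMC. 1 h later, 1% acetic acid in normal saline (10 mL/kg) was injected ip. Complete extension of either hind limb counted as a writhe. Counting started 5 min after injection and ran 30 min. Results are % inhibition = [1 − T/C] × 100 versus vehicle controls, mean ± SEM.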

[4] = tested on: Staphylococcus aureus; test: Antimicrobial activity against Staphylococcus aureus after 24 hrs by twofold serial dilution method; how it was run: as §1
[5] = tested on: Aspergillus niger; test: Antimicrobial activity against Aspergillus niger after 72 to 96 hrs by twofold serial dilution method
How it was run: (§4)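 Twofold serial broth dilution in Sabouraud dextrose broth at pH 5.6. Spores came from 1–7-day Sabouraud agar slants, final inoculum 1.1–1.5 × 10² cfu/mL. Compound stocks were 1 mg/mL in DMSO, diluted 1:5 into seeded broth, then six serial dilutions. Incubation was 28 ± 1 °C for 72–96 h, with growth and solvent controls. MIC was read visually; amphotericin B was the standard.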

[6] = tested on: Candida albicans; test: Antimicrobial activity against Candida albicans after 72 to 96 hrs by twofold serial dilution method; how it was run: as §4
[7] = tested on: Rattus norvegicus; test: Antipyretic activity against brewer's yeast-induced hyperthermia in Wistar rat assessed as change in rectal temperature at 30 mg/kg, po after 90 mins; how it was run: as §2
[8] = tested on: Mus musculus; test: Analgesic activity in albino mouse assessed as inhibition of acetic acid-induced writhing response at 30 mg/kg, po administered 1 hr prior to acetic acid challenge relative to control; how it was run: as §3
[9] = tested on: Rattus norvegicus; test: Antipyretic activity against brewer's yeast-induced hyperthermia in Wistar rat assessed as change in rectal temperature at 30 mg/kg, po after 30 mins; how it was run: as §2
[10] = tested on: Klebsiella pneumoniae; test: Antimicrobial activity against Klebsiella pneumoniae after 24 hrs by twofold serial dilution method; how it was run: as §1
[11] = tested on: Aspergillus flavus; test: Antimicrobial activity against Aspergillus flavus after 72 to 96 hrs by twofold serial dilution method; how it was run: as §4
[12] = tested on: Rattus norvegicus; test: Antipyretic activity against brewer's yeast-induced hyperthermia in Wistar rat assessed as change in rectal temperature at 30 mg/kg, po after 120 mins; how it was run: as §2
[13] = tested on: Rattus norvegicus; test: Antipyretic activity against brewer's yeast-induced hyperthermia in Wistar rat assessed as change in rectal temperature at 60 mg/kg, po after 60 mins; how it was run: as §2
[14] = tested on: Rattus norvegicus; test: Antipyretic activity against brewer's yeast-induced hyperthermia in Wistar rat assessed as change in rectal temperature at 30 mg/kg, po after 150 mins; how it was run: as §2
[15] = tested on: Rattus norvegicus; test: Antipyretic activity against brewer's yeast-induced hyperthermia in Wistar rat assessed as change in rectal temperature at 60 mg/kg, po after 30 mins; how it was run: as §2
[16] = tested on: Rattus norvegicus; test: Antipyretic activity against brewer's yeast-induced hyperthermia in Wistar rat assessed as change in rectal temperature at 60 mg/kg, po after 150 mins; how it was run: as §2
[17] = tested on: Rattus norvegicus; test: Antipyretic activity against brewer's yeast-induced hyperthermia in Wistar rat assessed as change in rectal temperature at 30 mg/kg, po after 60 mins; how it was run: as §2
[18] = tested on: Escherichia coli; test: Antimicrobial activity against Escherichia coli after 24 hrs by twofold serial dilution method; how it was run: as §1
[19] = tested on: Mus musculus; test: Analgesic activity in albino mouse assessed as inhibition of acetic acid-induced writhing response at 60 mg/kg, po administered 1 hr prior to acetic acid challenge relative to control; how it was run: as §3
[20] = tested on: Rattus norvegicus; test: Antipyretic activity against brewer's yeast-induced hyperthermia in Wistar rat assessed as change in rectal temperature at 60 mg/kg, po after 120 mins; how it was run: as §2
[21] = tested on: Pseudomonas aeruginosa; test: Antimicrobial activity against Pseudomonas aeruginosa after 24 hrs by twofold serial dilution method; how it was run: as §1
[22] = tested on: Rhizopus; test: Antimicrobial activity against Rhizopus sp. after 72 to 96 hrs by twofold serial dilution method; how it was run: as §4

Compound CC1C(=O)C(C)C(c2ccccc2)N(C(=O)CN2CCN(C)CC2)C1c1ccccc1 (stereo unspecified) has an MIC [1] of 25 µg/mL (≈ 59.6 µM), an Activity [2] of 37.9 °C and an inhibition in vivo at 90 mg/kg [3] of 13.9%. The MIC [4] was 50 µg/mL (≈ 119 µM), the MIC [5] was 50 µg/mL (≈ 119 µM) and the MIC [6] was 100 µg/mL (≈ 238 µM). The Activity [7] was 38.95 °C, the inhibition in vivo at 30 mg/kg [8] was 17.4% and the Activity [9] was 38.11 °C. It also gave an MIC [10] of 12.5 µg/mL (≈ 29.8 µM), an MIC [11] of 50 µg/mL (≈ 119 µM) and an Activity [12] of 38.85 °C. It also gave an Activity [13] of 37.95 °C, an Activity [14] of 38.7 °C and an Activity [15] of 38.1 °C. For the same compound, the Activity [16] was 37.55 °C, the Activity [17] was 38 °C and the MIC [18] was 100 µg/mL (≈ 238 µM). The inhibition in vivo at 60 mg/kg [19] was 24.1%, the Activity [20] was 37.7 °C and the MIC [21] was 50 µg/mL (≈ 119 µM). For the same compound, the MIC [22] was 50 µg/mL (≈ 119 µM).
With CC1C(=O)CC(c2ccc(Cl)cc2)N(C(=O)CN2CCN(C)CC2)C1c1ccc(Cl)cc1 (stereo unspecified) the MIC [1] was 12.5 µg/mL (≈ 26.3 µM), the Activity [2] was 37.85 °C and the inhibition in vivo at 90 mg/kg [3] was 61.6%. It also gave an MIC [4] of 50 µg/mL (≈ 105 µM), an MIC [5] of 25 µg/mL (≈ 52.7 µM) and an MIC [6] of 6.25 µg/mL (≈ 13.2 µM). For the same compound, the Activity [7] was 37.89 °C, the inhibition in vivo at 30 mg/kg [8] was 49.2% and the Activity [9] was 37.05 °C. The MIC [10] was 25 µg/mL (≈ 52.7 µM), the MIC [11] was 50 µg/mL (≈ 105 µM) and the Activity [12] was 37.7 °C. For the same compound, the Activity [13] was 37.92 °C, the Activity [14] was 37.65 °C and the Activity [15] was 37.95 °C. It also gave an Activity [16] of 37.5 °C, an Activity [17] of 37.96 °C and an MIC [18] of 25 µg/mL (≈ 52.7 µM). It also gave an inhibition in vivo at 60 mg/kg [19] of 70.4%, an Activity [20] of 37.65 °C and an MIC [21] of 6.25 µg/mL (≈ 13.2 µM). It also gave an MIC [22] of 12.5 µg/mL (≈ 26.3 µM).
In the case of CC1C(=O)C(C)C(c2ccc(Cl)cc2)N(C(=O)CN2CCN(C)CC2)C1c1ccc(Cl)cc1 (stereo unspecified), the MIC [1] was 50 µg/mL (≈ 102 µM), the Activity [2] was 37.75 °C and the inhibition in vivo at 90 mg/kg [3] was 38.9%. The MIC [4] was 6.25 µg/mL (≈ 12.8 µM), the MIC [5] was 25 µg/mL (≈ 51.2 µM) and the MIC [6] was 12.5 µg/mL (≈ 25.6 µM). It also gave an Activity [7] of 37.8 °C, an inhibition in vivo at 30 mg/kg [8] of 22.5% and an Activity [9] of 37.95 °C. It also gave an MIC [10] of 6.25 µg/mL (≈ 12.8 µM), an MIC [11] of 25 µg/mL (≈ 51.2 µM) and an Activity [12] of 37.6 °C. The Activity [13] was 37.85 °C, the Activity [14] was 37.4 °C and the Activity [15] was 37.92 °C. The Activity [16] was 37.3 °C, the Activity [17] was 37.9 °C and the MIC [18] was 12.5 µg/mL (≈ 25.6 µM). The inhibition in vivo at 60 mg/kg [19] was 36.5%, the Activity [20] was 37.55 °C and the MIC [21] was 12.5 µg/mL (≈ 25.6 µM). The MIC [22] was 6.25 µg/mL (≈ 12.8 µM).
